Compound activity: PubChem, Sanford-Burnham Center for Chemical Genomics
Hits are enriched below; roughly 2.3% of the tested compounds scored in any of these assays.
Rpn11 inh – blocks the human proteasome subunit Rpn11; human 26S proteasome, Ub4-pepOG fluorescence polarization; 20S core pre-blocked with epoxomicin; inhibition, % at 20 µM; actives 0.59% (n = 360,000);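 active = inhibition at 20 µM, scaled to each plate's controls, above about 33%, limit read from the data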
LMPTP block – LMPTP (human) inhibition | P24666 | recombinant LMPTP-A, OMFP fluorogenic substrate, fluorescence intensity | inhibition, % at 20 µM | actives 0.22% (n = 360,000) | AID 651560;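 active = compounds that cut the enzyme signal by at least half of the control window in the single-dose screen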
Target sequence (P24666 whole entry, looked up): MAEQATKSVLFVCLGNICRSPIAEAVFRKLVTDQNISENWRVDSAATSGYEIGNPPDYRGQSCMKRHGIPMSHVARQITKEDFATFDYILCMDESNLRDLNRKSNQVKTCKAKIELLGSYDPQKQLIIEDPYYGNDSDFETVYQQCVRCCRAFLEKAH
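test system = LMPTP-A | amount = 0.625 nM LMPTP-A final | reagent = fluorogenic phosphatase substrate OMFP at 400 µM final | incubation = 50 min at room temperature | benchmarks = no-enzyme low control, uninhibited high control | medium = Bis-Tris pH 6.0, DTT, detergent | signal = fluorescence intensity of OMFP turnover product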
STEP block – STEP (human) phosphatase inhibition | P54829 | recombinant STEP, OMFP fluorogenic substrate, fluorescence | inhibition, % at 20 µM | actives 0.25% (n = 360,000) | AID 588621;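 active = inhibition at 20 µM, scaled per plate between control wells, above about 37%, limit read from the data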
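Assay system: isolated STEP enzyme / Timing: 20 min at room temperature, dark / Doses: 20 µM, 1% DMSO / Technique: fluorescence intensity, excitation 480 nm, emission 540 nm / Reagent: fluorogenic phosphatase substrate OMFP at 25 µM final / Measure: percent inhibition scaled to no-enzyme and uninhibited-enzyme controls, plate-pattern corrected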
SUMO1 PPI mod – modulators of human SUMO1-mediated protein-protein interactions | P63165 | SUMO1 binding to a labelled peptide, TR-FRET, 1 h | inhibition, % at 20 µM | actives 0.33% (n = 360,000) | AID 602429; in the data active = inhibition above about 37%
Target sequence (P63165 whole entry, looked up): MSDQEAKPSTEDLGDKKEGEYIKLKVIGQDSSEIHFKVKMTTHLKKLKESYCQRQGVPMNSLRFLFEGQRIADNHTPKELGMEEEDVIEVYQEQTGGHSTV
Scp1 inh – Scp-1 (human) phosphatase inhibition. AID 493091. Recombinant Scp1, phosphopeptide, malachite green phosphate absorbance. Q9GZU7. actives 0.88% (n = 340,000). inhibition, % at 20 µM;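 active = inhibition above about 50% at 20 µM, limit read from the data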
Target sequence (Q9GZU7 76-261 limits assumed): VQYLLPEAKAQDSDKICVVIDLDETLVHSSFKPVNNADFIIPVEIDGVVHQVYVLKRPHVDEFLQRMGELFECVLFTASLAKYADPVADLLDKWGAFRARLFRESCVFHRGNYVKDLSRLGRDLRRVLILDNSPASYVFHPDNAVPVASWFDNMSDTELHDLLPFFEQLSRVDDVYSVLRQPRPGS
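Test system: SCP-1 phosphatase catalytic domain, residues 76-261; measured by: colorimetric phosphate reagent with accelerator and stabiliser, absorbance at 630 nm; timing: enzyme reaction 45 min at room temperature, colour 5 min, stabilisation 30 min; also added: Phosphorylated 17-residue peptide substrate; compound dosing: one concentration, 20 µM, with 1.0% DMSO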
DNMT1 block – blocks human DNA methyltransferase DNMT1. P26358. DNMT1 molecular beacon, Hinp1I cleavage, fluorescence. inhibition (reported as % activation of signal), % at 10 µM. actives 0.83% (n = 360,000). AID 588458; in the data active = inhibition above about 50%
Scp-1 conf – Scp-1 (human) inhibition, single-dose confirmed; AID 540281; shares compounds with Scp1 inh; recombinant SCP-1 catalytic domain, phosphate release, malachite green absorbance; actives 61% (n = 2,500); inhibition, % at 20 µM
MG interference – counter-screen for Scp-1 inhibitors: colorimetric interference | AID 540313 | Colorimetric interference counterscreen, malachite green absorbance 630 nm | shares compounds with Scp1 inh | 2,500 tested, under 10 active | apparent inhibition (interference), % at 20 µM;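 note: compounds added after enzyme reaction finished so only phosphate colour detection is probed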
Scp-1 Tm shift – validation of human Scp-1 inhibitors by thermal shift binding. AID 540329. thermal shift relative to vanadate control, % at 40 µM. shares compounds with Scp1 inh. actives 25% (n = 1,500). Recombinant SCP1, Sypro Orange thermal shift Tm;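 active = substances whose mean melting-temperature shift, as a percentage of the reference inhibitor's shift, reaches about 5.3%, limit read from the data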
Hits are given with their value.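 Rule for the calls, unless noted: active = inhibition of at least 30% at 20 µM; inactive = the rest.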

`CCCCN1C(=O)C(CC(=O)NC2CCCCC2)CC(C(=O)N(C)C)=C1C` (stereo unspecified) gave Rpn11 inh inactive, LMPTP block inactive, STEP block inactive, SUMO1 PPI mod inactive and DNMT1 block inactive.
`O=C1Nc2ccccc2/C1=N/N=C/c1ccc(-c2ccc([N+](=O)[O-])cc2)o1` gave Rpn11 inh inactive, LMPTP block inactive, STEP block inactive, SUMO1 PPI mod inactive, Scp1 inh 75, DNMT1 block inactive, Scp-1 conf 36, MG interference inactive and Scp-1 Tm shift 5.6.
Screening O=C(O)c1c[nH]c2c([N+](=O)[O-])cccc2c1=O returned Rpn11 inh inactive, LMPTP block inactive, STEP block inactive, SUMO1 PPI mod inactive, Scp1 inh 82.7, DNMT1 block inactive, Scp-1 conf 53.5, MG interference inactive and Scp-1 Tm shift inactive.
`CCOC(=O)Cn1c(=NC(=O)CSC(C)=O)sc2ccccc21` gave Rpn11 inh inactive, LMPTP block inactive, STEP block inactive, SUMO1 PPI mod inactive, Scp1 inh inactive and DNMT1 block inactive.
For COc1ccc(CNC(=O)CN(C)S(=O)(=O)c2ccc3c(c2)n(C)c(=O)c(=O)n3C)cc1 the results were Rpn11 inh inactive, LMPTP block inactive, STEP block inactive, SUMO1 PPI mod inactive, Scp1 inh inactive, DNMT1 block inactive, Scp-1 conf inactive and MG interference inactive.
Screening Cn1cccc/c1=N\c1cccc[n+]1C returned Rpn11 inh inactive, LMPTP block inactive, STEP block inactive, SUMO1 PPI mod inactive, Scp1 inh 106.6, DNMT1 block inactive, Scp-1 conf inactive and MG interference inactive.
`CCOC(=O)c1cnc2c(C)c(-c3ccccc3)[nH]n2c1=O` gave Rpn11 inh inactive, LMPTP block inactive, STEP block inactive, SUMO1 PPI mod inactive, Scp1 inh 69, DNMT1 block inactive, Scp-1 conf inactive and MG interference inactive.
`Cc1ccccc1/C=C/c1cccc[n+]1C` gave Rpn11 inh inactive, LMPTP block inactive, STEP block inactive, SUMO1 PPI mod inactive, Scp1 inh 92.7, DNMT1 block inactive, Scp-1 conf inactive and MG interference inactive.
For COc1ccc(NC(=O)CSc2sc3c(O)cc(=O)[nH]c3c2C#N)c(OC)c1 the results were Rpn11 inh inactive, LMPTP block 56, STEP block inactive, SUMO1 PPI mod inactive, Scp1 inh 64, DNMT1 block inactive, Scp-1 conf 68, MG interference inactive and Scp-1 Tm shift 7.8.
Screening COc1ccc(-c2noc(CCC(=O)N3CCN(c4ccccc4Br)CC3)n2)cc1 returned Rpn11 inh inactive, LMPTP block inactive, STEP block inactive, SUMO1 PPI mod inactive, Scp1 inh 54, DNMT1 block inactive, Scp-1 conf inactive and MG interference inactive.
Screening COc1ccc(NC(=O)CSc2n[nH]c(=O)n2C2CC2)cc1Cl returned Rpn11 inh inactive, LMPTP block inactive, STEP block inactive, SUMO1 PPI mod inactive, Scp1 inh inactive and DNMT1 block inactive.
COc1ccccc1C(=O)Nc1c2c(nn1-c1ccc(Cl)cc1)CS(=O)(=O)C2 was read as Rpn11 inh inactive, LMPTP block inactive, STEP block inactive, SUMO1 PPI mod inactive, Scp1 inh 50.3, DNMT1 block inactive, Scp-1 conf inactive and MG interference inactive.
